This note sets out measurements from ChEMBL document CHEMBL2311390, “Synthesis and preliminary evaluation of pharmacological properties of some piperazine derivatives of xanthone” (Bioorg Med Chem, 2013).

For orientation: Ki means a measure of affinity in units of concentration, obtained from inhibition or displacement. A higher Ki goes with lower affinity.

Assay [1] has as its target T1, Adrenergic receptor alpha-1 (Rattus norvegicus, UniProt P15823+P23944+P43140).
T1 sequence (P15823 whole entry): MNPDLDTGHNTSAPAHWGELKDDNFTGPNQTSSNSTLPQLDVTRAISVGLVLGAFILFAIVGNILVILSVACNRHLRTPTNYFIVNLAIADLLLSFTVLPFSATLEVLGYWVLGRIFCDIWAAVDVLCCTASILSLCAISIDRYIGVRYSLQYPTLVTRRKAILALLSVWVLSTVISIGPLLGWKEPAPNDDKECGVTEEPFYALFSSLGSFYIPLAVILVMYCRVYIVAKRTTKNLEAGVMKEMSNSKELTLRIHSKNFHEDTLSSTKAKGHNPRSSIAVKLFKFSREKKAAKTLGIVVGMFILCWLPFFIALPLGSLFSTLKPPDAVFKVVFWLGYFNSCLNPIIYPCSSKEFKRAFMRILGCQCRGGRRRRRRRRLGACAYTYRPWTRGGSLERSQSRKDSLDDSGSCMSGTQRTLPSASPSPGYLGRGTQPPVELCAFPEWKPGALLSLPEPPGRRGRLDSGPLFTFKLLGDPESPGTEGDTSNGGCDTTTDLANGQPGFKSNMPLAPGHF
T1 sequence (P23944 whole entry): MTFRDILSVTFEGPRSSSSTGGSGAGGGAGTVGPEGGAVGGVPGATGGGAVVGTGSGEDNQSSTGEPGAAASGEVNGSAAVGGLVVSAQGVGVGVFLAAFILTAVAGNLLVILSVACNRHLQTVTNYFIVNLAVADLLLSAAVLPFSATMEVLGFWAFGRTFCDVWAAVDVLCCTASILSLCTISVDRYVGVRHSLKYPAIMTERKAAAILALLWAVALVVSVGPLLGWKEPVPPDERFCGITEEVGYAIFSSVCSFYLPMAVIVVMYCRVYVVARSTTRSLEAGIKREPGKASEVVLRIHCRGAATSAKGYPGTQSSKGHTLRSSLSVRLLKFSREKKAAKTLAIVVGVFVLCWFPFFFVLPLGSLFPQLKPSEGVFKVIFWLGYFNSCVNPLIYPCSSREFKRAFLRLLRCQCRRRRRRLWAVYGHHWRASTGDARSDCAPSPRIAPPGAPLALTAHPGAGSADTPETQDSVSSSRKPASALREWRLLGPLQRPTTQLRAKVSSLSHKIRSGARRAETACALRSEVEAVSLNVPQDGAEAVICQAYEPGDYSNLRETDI
T1 sequence (P43140 whole entry): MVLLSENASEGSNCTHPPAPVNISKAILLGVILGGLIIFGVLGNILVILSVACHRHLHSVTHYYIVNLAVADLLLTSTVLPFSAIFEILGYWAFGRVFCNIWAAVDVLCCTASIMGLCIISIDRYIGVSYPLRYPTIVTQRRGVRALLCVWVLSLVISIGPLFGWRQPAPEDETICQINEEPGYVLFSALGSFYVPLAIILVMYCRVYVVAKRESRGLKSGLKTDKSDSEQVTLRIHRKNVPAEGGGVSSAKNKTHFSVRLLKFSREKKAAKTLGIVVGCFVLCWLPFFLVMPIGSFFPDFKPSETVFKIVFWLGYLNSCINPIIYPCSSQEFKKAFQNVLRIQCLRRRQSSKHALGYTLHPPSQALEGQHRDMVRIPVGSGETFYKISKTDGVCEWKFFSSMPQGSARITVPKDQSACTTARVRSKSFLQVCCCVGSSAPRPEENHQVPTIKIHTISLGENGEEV
Kind of assay: Displacement of [3H]-prazosin from alpha1-adrenergic receptor in rat cerebral cortex by liquid scintillation counting. The format is tissue-based. The method in brief: (§1)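 Rat cerebral cortex was homogenised in ice-cold 50 mM Tris-HCl pH 7.6 and spun at 20,000 g for 20 min at 0–4 °C, then washed once. Radioligands: [3H]prazosin 0.2 nM for α1, [3H]clonidine 2 nM for α2, [3H]CGP-12177 0.2 nM for β1. Test compounds were run at 7–8 concentrations from 10^-11 to 10^-4 M. Nonspecific binding was defined with phentolamine (α1), clonidine (α2) or propranolol (β1). Counting was by liquid scintillation, in duplicate. Ki was derived by Cheng–Prusoff from 2–3 experiments.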

Assay [2] has as its target T2, Adrenergic receptor alpha-2 (Rattus norvegicus, UniProt P22086+P19328+P22909).
T2 sequence (P22086 whole entry): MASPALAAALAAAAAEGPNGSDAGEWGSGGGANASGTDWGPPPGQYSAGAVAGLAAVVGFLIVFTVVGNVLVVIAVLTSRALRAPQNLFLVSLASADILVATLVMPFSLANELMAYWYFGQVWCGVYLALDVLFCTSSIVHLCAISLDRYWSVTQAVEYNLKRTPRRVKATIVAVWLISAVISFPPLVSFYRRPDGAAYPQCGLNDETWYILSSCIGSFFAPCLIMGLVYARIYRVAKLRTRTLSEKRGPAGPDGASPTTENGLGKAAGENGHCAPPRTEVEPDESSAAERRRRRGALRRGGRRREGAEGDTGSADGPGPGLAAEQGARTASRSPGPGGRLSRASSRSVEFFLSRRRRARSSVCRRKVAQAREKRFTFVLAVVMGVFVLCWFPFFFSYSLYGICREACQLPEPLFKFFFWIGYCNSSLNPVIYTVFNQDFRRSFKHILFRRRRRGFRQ
T2 sequence (P19328 whole entry): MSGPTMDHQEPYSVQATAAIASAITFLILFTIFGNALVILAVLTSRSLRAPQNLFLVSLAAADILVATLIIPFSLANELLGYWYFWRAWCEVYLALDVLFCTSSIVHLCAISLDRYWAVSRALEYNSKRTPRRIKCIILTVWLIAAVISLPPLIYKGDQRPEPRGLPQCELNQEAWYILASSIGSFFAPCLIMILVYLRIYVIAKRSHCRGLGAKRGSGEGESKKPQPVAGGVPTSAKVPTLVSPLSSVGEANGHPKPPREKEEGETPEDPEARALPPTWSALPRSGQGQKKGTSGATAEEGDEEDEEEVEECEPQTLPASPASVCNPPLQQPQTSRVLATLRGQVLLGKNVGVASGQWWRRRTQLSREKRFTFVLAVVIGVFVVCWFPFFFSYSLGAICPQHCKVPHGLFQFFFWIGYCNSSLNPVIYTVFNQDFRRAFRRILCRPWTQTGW
T2 sequence (P22909 whole entry): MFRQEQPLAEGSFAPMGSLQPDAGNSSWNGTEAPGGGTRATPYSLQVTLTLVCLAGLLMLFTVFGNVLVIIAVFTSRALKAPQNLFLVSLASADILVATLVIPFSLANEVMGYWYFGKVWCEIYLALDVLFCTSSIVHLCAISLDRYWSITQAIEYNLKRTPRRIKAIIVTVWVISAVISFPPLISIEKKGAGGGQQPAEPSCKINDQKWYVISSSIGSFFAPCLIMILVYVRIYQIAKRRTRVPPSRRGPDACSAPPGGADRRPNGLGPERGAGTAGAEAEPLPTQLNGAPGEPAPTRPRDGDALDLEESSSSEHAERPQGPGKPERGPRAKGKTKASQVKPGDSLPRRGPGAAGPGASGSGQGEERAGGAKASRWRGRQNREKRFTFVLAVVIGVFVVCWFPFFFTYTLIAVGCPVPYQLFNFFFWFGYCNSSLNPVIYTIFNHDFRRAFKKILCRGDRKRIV
The experiment in a line: Displacement of [3H]clonidine from alpha2-adrenergic receptor in rat cerebral cortex by liquid scintillation counting. It is filed as tissue-based. An outline of the steps:
as §1
For orientation: In a radioligand displacement assay an active substance lowers the binding of a labelled ligand.

Turning to `Cl.Cl.O=c1c2ccccc2oc2c(OCC(O)CN3CCN(C/C=C/c4ccccc4)CC3)cccc12` (racemic), the Ki in assay [1] stood at 0.677 µM; in assay [2] it was 0.634 µM.
For `COc1ccccc1N1CCN(CC(COc2cccc3c(=O)c4ccccc4oc23)OC(C)=O)CC1.Cl` (racemic), in that order: 0.05 µM and 2.1 µM.
Regarding `Cl.Cl.Cl.O=c1c2ccc(Cl)cc2oc2c(OCC(O)CN3CCN(CCOc4ccccc4)CC3)cccc12` (racemic), the Ki in assay [1] is 0.506 µM; in assay [2], 0.45 µM.
For `COc1ccccc1N1CCN(CCCOc2cccc3c(=O)c4ccccc4oc23)CC1.Cl`, in that order: 0.004 µM and 0.695 µM.
The corresponding values for `Cl.Cl.Cl.O=c1c2ccc(Cl)cc2oc2c(OCC(O)CN3CCN(C/C=C/c4ccccc4)CC3)cccc12` (racemic) are 1.1 µM and 3.4 µM.
The corresponding values for `Cl.Cl.Cl.O=c1c2ccc(Cl)cc2oc2c(OCC(O)CN3CCN(Cc4ccccc4)CC3)cccc12` (racemic) are 0.614 µM and 7.7 µM.
Turning to `COc1ccccc1N1CCN(CC(O)COc2cccc3c(=O)c4ccccc4oc23)CC1.Cl` (racemic), the Ki in assay [1] was 0.018 µM; in assay [2], 4.26 µM.
